From ChEMBL document CHEMBL3102846 (Eur J Med Chem, 2014)
Active and inactive are the calls of the source. The calls are words filed in the database; no cut-off is given here.

Columns and labels:
[1] = Inhibition of Wnt3A/beta-catenin signaling in HEK293 cells at 5 uM after 24 hrs by firefly/renilla dual luciferase reporter gene assay relative to vehicle-treated control; format: cell-based; design: scale not given: the % may be the effect or the level left; conditions: Homo sapiens
Procedure, shortened: (§1)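 HEK293T cells were co-transfected with TOPglow (or FOPglow) plus pCMV Renilla. At 20 h they were reseeded at 18×10^3/well and treated for 24 h with Wnt-3A conditioned medium (from L-Wnt-3A cells) plus analogs (0.01–20 µM; DMSO ≤0.1%). Firefly/Renilla dual-luciferase ratios were expressed as % of DMSO under Wnt-3A. EC50 was taken from sigmoidal concentration–response fits; three independent experiments.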

[2] = Inhibition of Wnt3A/beta-catenin signaling in human U2OS cells assessed as reduction in nuclear beta-catenin accumulation at 5 uM after 24 hrs by Western blot analysis; format: cell-based
Procedure, shortened: (§2)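 U2OS cells were pretreated with analogs for 24 h, and cytoplasmic and nuclear fractions were prepared for β-catenin immunoblotting. α-Tubulin (cytoplasmic) and lamin A/C (nuclear) were loading references. Bands were quantified by densitometry and expressed as % of DMSO-treated cells, with at least triplicate experiments.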

[3] = Inhibition of Wnt3A/beta-catenin signaling in HEK293 cells at 10 uM after 24 hrs by firefly/renilla dual luciferase reporter gene assay relative to vehicle-treated control; format: cell-based; design: scale not given: the % may be the effect or the level left; conditions: Homo sapiens; procedure, shortened: as §1
[4] = Inhibition of Wnt3A/beta-catenin signaling in human U2OS cells assessed as effect on cytoplasmic beta-catenin level at 5 uM after 24 hrs by Western blot analysis; format: cell-based; procedure, shortened: as §2
[5] = Inhibition of Wnt3A/beta-catenin signaling in HEK293 cells at 1 uM after 24 hrs by firefly/renilla dual luciferase reporter gene assay relative to vehicle-treated control; format: cell-based; design: scale not given: the % may be the effect or the level left; conditions: Homo sapiens; procedure, shortened: as §1
[6] = Inhibition of Wnt3A/beta-catenin signaling-mediated Tcf4 transcriptional activity in human HEK293T cells at dual luciferase reporter gene assay EC50 after 24 hrs by FOPglow reporter gene assay; design: scale not given: the % may be the effect or the level left
[7] = Inhibition of Wnt3A/beta-catenin signaling in HEK293 cells after 24 hrs by firefly/renilla dual luciferase reporter gene assay relative to curcumin; format: cell-based; conditions: Homo sapiens
Procedure, shortened: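 EC50s came from the HEK293T TOPglow/Renilla dual-luciferase assay with Wnt-3A conditioned medium and 24 h compound exposure (0.01–20 µM), using sigmoidal fits; three independent experiments.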

[8] = Inhibition of Wnt3A/beta-catenin signaling in HEK293 cells after 24 hrs by firefly/renilla dual luciferase reporter gene assay; format: cell-based; conditions: Homo sapiens, HEK293, 24 h; procedure, shortened: as §1
[9] = Inhibition of Wnt3A/beta-catenin signaling-mediated Tcf4 transcriptional activity in human U2OS cells at 1 uM after 24 hrs by FOPglow reporter gene assay; format: cell-based
Procedure, shortened: (§3)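 U2OS cells (1.0×10^5/well, 90–95% confluent) were co-transfected with TOPglow or FOPglow (0.3 µg) plus pCMV Renilla. At 20 h they were treated for 24 h with Wnt-3A conditioned medium and analogs. Firefly luciferase was normalized to Renilla and expressed as % of DMSO-treated samples; mean ± S.E.M of three independent experiments.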

[10] = Inhibition of Wnt3A/beta-catenin signaling in HEK293 cells at 20 uM after 24 hrs by firefly/renilla dual luciferase reporter gene assay relative to vehicle-treated control; format: cell-based; design: scale not given: the % may be the effect or the level left; conditions: Homo sapiens; procedure, shortened: as §1
U2OS [11] = experiment: Antiinvasive activity in human U2OS cells at 5 uM after 24 hrs by matrigel assay; format: functional
Procedure, shortened: (§4)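 U2OS osteosarcoma cells were pretreated with analogs for 24 h, and viability was confirmed by trypan blue. Cells were then seeded at 1.5×10^5 in serum-free medium onto inserts precoated with 30 µg Matrigel (8 µm pore), with McCoy's 5A plus 15% FBS below as chemoattractant. After 48 h of invasion, cells were fixed in 70% ethanol, stained with 0.2% crystal violet, and counted in ten random fields at 200×. Values are % of DMSO control; n=3.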

U2OS [12] = experiment: Downregulation of MMP9 protein expression in human U2OS cells at 1 to 5 uM after 24 hrs by Western blot analysis; format: functional, cell-based
Procedure, shortened: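 U2OS cells were exposed to analogs or DMSO vehicle for 24 h, then total protein was collected and MMP-9 immunoblotted. Blots were repeated at least in triplicate.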

U2OS [13] = experiment: Antiinvasive activity in human U2OS cells at 1 uM after 24 hrs by matrigel assay; format: functional; procedure, shortened: as §4
HEK293T (human) = experiment: Cytotoxicity against human HEK293T cells at dual luciferase reporter gene assay EC50 after 24 hrs by MTS assay
[14] = Inhibition of Wnt3A/beta-catenin signaling-mediated Tcf4 transcriptional activity in human U2OS cells at 10 uM after 24 hrs by FOPglow reporter gene assay; format: cell-based; procedure, shortened: as §3
[15] = Inhibition of Wnt3A/beta-catenin signaling-mediated Tcf4 transcriptional activity in human U2OS cells at 20 uM after 24 hrs by FOPglow reporter gene assay; format: cell-based; procedure, shortened: as §3
[16] = Inhibition of Wnt3A/beta-catenin signaling-mediated Tcf4 transcriptional activity in human U2OS cells at 5 uM after 24 hrs by FOPglow reporter gene assay; format: cell-based; procedure, shortened: as §3

SMILES | EC50 [8] [nM] | activity [1] [%] | inhibition [2] | activity [3] [%] | inhibition [4] | activity [5] [%] | activity [6] [%] | fold change (FC) [7] | inhibition [9] [%] | activity [10] [%] | Activity (U2OS [11]) [%] | activity (U2OS [12]) | Activity (U2OS [13]) [%] | Activity (HEK293T (human)) [%] | inhibition [14] [%] | inhibition [15] [%] | inhibition [16] [%]
O=C1/C(=C/c2ccc(O)cc2)CCC/C1=C\c1ccc(O)cc1 | 800 | 26.9 | inactive | 26.3 | inactive | 51.9 | 85.1 | 25.8 | 25.7 | 16.7 | – | – | – | – | – | – | –
O=C1/C(=C/c2ccc(O)cc2)CC/C1=C\c1ccc(O)cc1 | 400 | 28.3 | Active | 19.6 | inactive | 34.3 | 101 | 50.5 | 25.7 | 8 | 72.8 | Active | 34.8 | 81.4 | – | – | –
COc1ccc(/C=C2\CCC/C(=C\c3ccc(OC)c(O)c3)C2=O)cc1O | 300 | 27.7 | Active | 24.7 | inactive | 37.3 | 93.8 | 59.7 | 25.7 | 21.4 | 81.6 | Active | 34.8 | 91.6 | – | – | –
COc1ccc(/C=C2\CC/C(=C\c3ccc(OC)c(O)c3)C2=O)cc1O | 500 | 45 | inactive | 39.5 | inactive | 52.6 | 110 | 40.4 | 25.7 | 39.2 | – | – | – | 86.9 | – | – | –

Further lines, with some results ahead:

EC50 [8] [nM] | SMILES | activity [1] [%] | inhibition [2] | activity [3] [%] | inhibition [4] | activity [5] [%] | activity [6] [%] | fold change (FC) [7] | inhibition [9] [%] | activity [10] [%] | Activity (U2OS [11]) [%] | activity (U2OS [12]) | Activity (U2OS [13]) [%] | Activity (HEK293T (human)) [%] | inhibition [14] [%] | inhibition [15] [%] | inhibition [16] [%]
20700 | COc1cc(/C=C/C(=O)CC(=O)/C=C/c2ccc(O)c(OC)c2)ccc1O [CURCUMIN] | 98.2 | – | 82.5 | – | 99.4 | 89.3 | – | – | 62.8 | 29 | – | – | – | 27.1 | 59.4 | –
3200 | O=C(/C=C/c1ccc(O)cc1)/C=C/c1ccc(O)cc1 | 51.3 | Active | 52 | inactive | 62.3 | 100 | 6.5 | 25.7 | 37.8 | 76.2 | Active | 34.8 | – | – | – | –
1800 | COc1ccc(/C=C/C(=O)/C=C/c2ccc(OC)c(O)c2)cc1O | 38.8 | inactive | 34.4 | inactive | 82.5 | 105 | 11.2 | – | – | – | – | – | 86.6 | – | – | 49.4
